According to ChEMBL document CHEMBL4842312, “Phenoxazine nucleoside derivatives with a multiple activity against RNA and DNA viruses” (Eur J Med Chem, 2021):
Values after ≈ are worked out from the molar mass of the structure shown.

Tests used:
Human alphaherpesvirus 1 = experiment: Antiviral activity against Herpes simplex virus 1 infected in HEL cells assessed as reduction in viral plaque formation; assay type: functional
Method in brief: (§1)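 Confluent HEL cultures received 100 CCID50 or 20 PFU of virus, with 2 h adsorption before inoculum removal. Cells were then incubated with compound from 100 μM downward. Cytopathicity or plaques were scored once untreated infected controls reached completion.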

Human alphaherpesvirus 2 = experiment: Antiviral activity against Herpes simplex virus 2 infected in HEL cells assessed as reduction in viral plaque formation; assay type: functional; method in brief: as §1
Human alphaherpesvirus 3 [1] = experiment: Antiviral activity against Varicella zoster virus infected in HEL cells assessed as reduction in viral plaque formation; assay type: functional; method in brief: as §1
Human betaherpesvirus 5 [2] = experiment: Antiviral activity against cytomegalovirus infected in HEL cells assessed as reduction in viral plaque formation; assay type: functional
Method in brief: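 Confluent HEL cultures infected with 20 PFU of CMV (AD-169 or Davis), 2 h adsorption, inoculum removed, then compounds added at varying concentrations from 100 μM. Plaques scored once complete in untreated infected controls.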

Human alphaherpesvirus 3 [3] = experiment: Antiviral activity against thymidine kinase positive Varicella zoster virus; assay type: functional, organism-based; method in brief: as §1
Human alphaherpesvirus 3 [4] = experiment: Antiviral activity against thymidine kinase deficient Varicella zoster virus; assay type: functional, organism-based; method in brief: as §1
Human betaherpesvirus 5 [5] = experiment: Antiviral activity against Human cytomegalovirus AD169; assay type: functional, organism-based; conditions: Human betaherpesvirus 5, AD169; method in brief: as §1
Human betaherpesvirus 5 [6] = experiment: Antiviral activity against Human cytomegalovirus Davis; assay type: functional, organism-based; conditions: Human betaherpesvirus 5, Davis; method in brief: as §1
HEL = experiment: Cytotoxicity against human HEL cells assessed as reduction in cell viability measured after 3 days by beckman coulter counting method; assay type: cell-based; conditions: 72 h, time 3 day
Method in brief: (§2)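 Cells were seeded at 5 × 10³/well, grown 24 h, then exposed to compound from 100 μM downward for 3 days at 37 °C. Cell number was counted with a Coulter counter.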

[7] = Selectivity index, ratio of CC50 for human HEL cells to EC50 for antiviral activity against thymidine kinase positive Varicella zoster virus; assay type: toxicity; conditions: read-out: Ratio CC50/EC50
[8] = Selectivity index, ratio of CC50 for human HEL cells to EC50 for antiviral activity against thymidine kinase deficient Varicella zoster virus; assay type: toxicity; conditions: read-out: Ratio CC50/EC50
[9] = Selectivity index, ratio of CC50 for human HEL cells to EC50 for Antiviral activity against Human cytomegalovirus AD169; assay type: toxicity; conditions: read-out: Ratio CC50/EC50
[10] = Selectivity index, ratio of CC50 for human HEL cells to EC50 for Antiviral activity against Human cytomegalovirus Davis; assay type: toxicity; conditions: read-out: Ratio CC50/EC50
[11] = test system: Tick-borne encephalitis virus; experiment: Antiviral activity against Tick-borne encephalitis virus infected in pig PEK cells assessed as reduction in virus plaque formation preincubated with virus for 1 hr followed by cell infection and measured after 1 hr by crystal violet staining based assay; assay type: functional, organism-based
Powassan virus = experiment: Antiviral activity against Powassan virus infected in pig PEK cells assessed as reduction in virus plaque formation preincubated with virus for 1 hr followed by cell infection and measured after 1 hr by crystal violet staining based assay; assay type: functional, organism-based
[12] = Selectivity index, ratio of CC50 for pig PEK cells to EC50 for Antiviral activity against Tick-borne virus encephalitis infected in pig PEK cells; assay type: toxicity, cell-based; conditions: read-out: Ratio CC50/EC50
[13] = Selectivity index, ratio of CC50 for pig PEK cells to EC50 for Antiviral activity against Powassan virus infected in pig PEK cells; assay type: toxicity, cell-based; conditions: read-out: Ratio CC50/EC50
[14] = Cytotoxicity in pig PEK cells assessed as reduction in cell viability measured after 5 days by resazurin dye based assay; set-up: species or system Sus scrofa, Kidney; conditions: 120 h, time 5 day
Method in brief: (§3)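 Cells (about 10⁵/well, 5% FBS) were added to two-fold compound dilutions (eight concentrations from 100 μM; DMSO control) and held 5 days at 36.5 °C in CO2. Medium was then replaced with resazurin (25 μg/mL) for 4 h and stopped with SDS. Fluorescence was read at Ex 525 / Em 580–640 nm, with background wells without resazurin subtracted. Done in two replicates; CC50 calculated.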

Chikungunya virus = experiment: Antiviral activity against Chikungunya virus infected in African green monkey Vero cells assessed as reduction in virus plaque formation preincubated with virus for 1 hr followed by cell infection and measured after 1 hr by crystal violet staining based assay; assay type: functional, organism-based
[15] = Selectivity index, ratio of CC50 for African green monkey Vero cells to EC50 for Antiviral activity against Chikungunya virus infected in African green monkey Vero cells; assay type: toxicity; conditions: read-out: Ratio CC50/EC50
Vero = experiment: (§4) Cytotoxicity in African green monkey Vero cells assessed as reduction in cell viability measured after 5 days by resazurin dye based assay; conditions: chlorocebus sabaeus, vero, 120 h; time 5 day; method in brief: as §3
[16] = test system: Respiratory syncytial virus; experiment: Antiviral activity against Respiratory syncytial virus assessed as reduction in virus-induced cytopathic effect by MTS assay; assay type: functional, organism-based; conditions: human respiratory syncytial virus
Influenza A virus = experiment: Antiviral activity against Influenza A virus (H1N1) infected in MDCK cells assessed as reduction in cytopathic effect preincubated with cells for 1 hrs followed by viral addition and measured after 24 hrs by Reed-Muench method; assay type: functional, organism-based
Method in brief: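 MDCK monolayers were pre-incubated 1 h at 37 °C with 3-fold compound dilutions (from 2 mg/mL DMSO stock), then infected at MOI 1 for 24 h. Supernatant yield was titrated by 10-fold dilutions on fresh MDCK for 72 h. Titre was read by hemagglutination with 1% chicken erythrocytes and calculated by Reed-Muench as TID50 per 100 μL.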

HEp-2 = experiment: Cytotoxicity in human Hep2 cells assessed as reduction in cell viability measured after 3 days by beckman coulter counting method; assay type: functional; conditions: HEp-2, 72 h, time 3 day
Method in brief: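 Hep2 cells seeded at 5 × 10³ cells/well and allowed to grow 24 h, then exposed to compound dilutions starting at 100 μM for 3 days at 37 °C. Cell number measured by Coulter counter.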

MDCK = experiment: (§5) Cytotoxicity in dog MDCK cells assessed as reduction in cell viability measured after 3 days by beckman coulter counting method; assay type: cell-based, Canis lupus familiaris; conditions: mdck, 72 h, time 3 day; method in brief: as §2
SARS-CoV-2 = experiment: Antiviral activity against SARS COV-2 infected in monkey vero cells assessed as reduction in virus-induced cytopathic effect preincubated with virus for 1 hr followed by cell infection and measured after 5 days by microscopic analysis; assay type: functional, organism-based; conditions: Severe acute respiratory syndrome coronavirus 2, Vero
[17] = test system: Tick-borne encephalitis virus; experiment: Antiviral activity against Tick-borne encephalitis virus infected in PEK cells assessed as reduction in viral plaque formation incubated for 1 hr by Reed-Muench method; assay type: functional, organism-based
[18] = Selectivity index, ratio of CC50 for dog MDCK cells to EC50 for Influenza A virus (A/California/07/09(H1N1)) infected in MDCK cells; assay type: toxicity, cell-based; conditions: read-out: Ratio CC50/EC50
Human alphaherpesvirus 3 [19] = experiment: Antiviral activity against thymidine kinase deficient Varicella zoster virus infected in HEL cells assessed as reduction in viral plaque formation incubated for 2 hrs; assay type: functional, organism-based; conditions: Human alphaherpesvirus 3, HEL; method in brief: as §1
Human alphaherpesvirus 3 [20] = experiment: Antiviral activity against wild type Varicella zoster virus infected in HEL cells assessed as reduction in viral plaque formation incubated for 2 hrs; assay type: functional, organism-based; conditions: Human alphaherpesvirus 3, HEL; method in brief: as §1
[21] = test system: Omsk hemorrhagic fever virus; experiment: Antiviral activity against Omsk hemorrhagic fever virus infected in pig PEK cells assessed as reduction in virus plaque formation preincubated with virus for 1 hr followed by cell infection and measured after 1 hr by crystal violet staining based assay; assay type: functional, organism-based
[22] = Selectivity index, ratio of CC50 for pig PEK cells to EC50 for Antiviral activity against Omsk hemorrhagic fever virus infected in pig PEK cells; assay type: toxicity, cell-based; conditions: read-out: Ratio CC50/EC50
[23] = as §4; conditions: chlorocebus sabaeus, Vero cells; time 5 day; method in brief: as §3
[24] = as §5; assay type: cell-based, Canis lupus familiaris; conditions: MDCK cells, time 3 day; method in brief: as §2
[25] = Selectivity index, ratio of CC50 for human Hep2 cells to EC50 for Respiratory syncytial virus; assay type: toxicity; conditions: read-out: Ratio CC50/EC50
Human alphaherpesvirus 3 [26] = experiment: Antiviral activity against Varicella zoster virus assessed as inhibition of viral replication; assay type: functional, organism-based

SMILES	EC50 (Human alphaherpesvirus 3 [3])	EC50 (Human alphaherpesvirus 3 [4])	EC50 (Human betaherpesvirus 5 [5])	EC50 (Human betaherpesvirus 5 [6])	CC50 (HEL)	selectivity ratio [10]	EC50 [11]	EC50 (Powassan virus)	selectivity ratio [13]	CC50 [14]	CC50 (Vero)	EC50 [16]	EC50 (Influenza A virus)	CC50 (HEp-2)	CC50 (MDCK)	EC50 (SARS-CoV-2)	also measured
Cc1cn2c(=O)c3ncn(COC(CO)CO)c3nc2[nH]1																	MIC (Human alphaherpesvirus 1): 0.07 µM (≈ 0.0205 µg/mL); MIC (Human alphaherpesvirus 2): 0.07 µM (≈ 0.0205 µg/mL); MIC (Human alphaherpesvirus 3 [1]): 14.3 µM (≈ 4.19 µg/mL); MIC (Human betaherpesvirus 5 [2]): 14.3 µM (≈ 4.19 µg/mL)
CCCCCCCCOc1ccc2c(c1)Nc1nc(=O)n([C@H]3C[C@H](O)[C@@H](CO)O3)cc1O2	420 nM	15.9 µM	54.7 µM	42.3 µM	> 100 µM	> 2	2.8 µM	1.5 µM	> 66	> 100 µM	> 100 µM	> 100 µM	82 µM	> 100 µM	> 100 µM	> 100 µM	selectivity ratio [7]: > 238; selectivity ratio [8]: > 6; selectivity ratio [9]: > 2; selectivity ratio [12]: > 35; EC50 (Chikungunya virus): 2.5 µM; selectivity ratio [15]: > 40
COc1ccc(C(OC[C@H]2O[C@@H](n3cc4c(nc3=O)Nc3ccccc3O4)C[C@@H]2O)(c2ccccc2)c2ccc(OC)cc2)cc1																	EC50 [17]: 400 nM
CCCCCCCCCCOc1ccc2c(c1)Nc1nc(=O)n([C@H]3C[C@H](O)[C@@H](CO)O3)cc1O2	680 nM	15.2 µM	> 100 µM	10.4 µM	50.3 µM	5	40 µM	4.4 µM	> 22	> 100 µM	> 100 µM	> 100 µM	3.4 µM	> 100 µM	> 100 µM	> 100 µM	selectivity ratio [8]: 3; selectivity ratio [18]: > 29
O=c1nc2c(cn1[C@H]1C[C@H](O)[C@@H](CO)O1)Oc1ccccc1N2																	EC50 (Human alphaherpesvirus 3 [19]): 10 µM; EC50 (Human alphaherpesvirus 3 [20]): 60 nM
Cc1cn2c(=O)c3ncn(COCCO)c3nc2[nH]1																	MIC (Human alphaherpesvirus 1): 1.52 µM (≈ 0.4 µg/mL); MIC (Human alphaherpesvirus 2): 1.52 µM (≈ 0.4 µg/mL)
COc1ccc(C(OCCOCn2cc3c(nc2=O)N(C)c2ccccc2O3)(c2ccccc2)c2ccc(OC)cc2)cc1	> 20000 nM	> 20 µM	48.9 µM	44.7 µM	> 100 µM	> 2	16 µM	8 µM	> 12	> 100 µM	> 100 µM	> 100 µM	79 µM	> 100 µM	> 100 µM	> 100 µM	selectivity ratio [9]: > 2; EC50 [21]: 3.1 µM; selectivity ratio [12]: > 6; selectivity ratio [22]: > 32; EC50 (Chikungunya virus): 6.1 µM; selectivity ratio [15]: > 16
O=c1nc2c(cn1[C@H]1C=C[C@@H](O)C1)Oc1ccccc1N2	> 100000 nM	64.4 µM	> 20 µM	> 100 µM	> 100 µM							11 µM		80 µM		> 100 µM	CC50 at 120 h [23]: > 100 µM; CC50 at 72 h [24]: > 100 µM; selectivity ratio [25]: 7
O=c1[nH]c(=O)n([C@H]2C[C@H](O)[C@@H](CO)O2)cc1/C=C/Br [BRIVUDINE]	34 nM	0.42 µM			> 300 µM												EC50 (Human alphaherpesvirus 3 [26]): 3.4 µM
